Data set [1] has as its target T1, Monoacylglycerol lipase ABHD6 (Mus musculus) (UniProt Q8R2Y0).
T1 sequence (whole entry): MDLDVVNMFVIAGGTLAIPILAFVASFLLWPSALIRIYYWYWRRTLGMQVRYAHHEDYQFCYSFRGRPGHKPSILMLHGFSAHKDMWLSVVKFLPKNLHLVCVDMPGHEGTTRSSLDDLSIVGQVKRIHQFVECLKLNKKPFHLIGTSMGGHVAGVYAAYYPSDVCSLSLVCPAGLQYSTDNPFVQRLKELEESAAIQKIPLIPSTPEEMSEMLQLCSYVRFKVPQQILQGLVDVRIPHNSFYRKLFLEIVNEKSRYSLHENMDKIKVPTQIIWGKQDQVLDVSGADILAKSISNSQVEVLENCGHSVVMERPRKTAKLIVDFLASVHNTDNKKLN
Description: Displacement of TAMRA-FP from mouse brain ABHD6 at 10 uM incubated with compound for 5 mins followed by ABPP assay. It is filed as tissue-based. The procedure, abridged:
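Mouse brain membranes (2 mg/mL final, in PBS) preincubated 25 min at 25 °C with test compound (10 μM final) or DMSO vehicle. Controls: JZL-184, URB597 4 μM, WWL70 10 μM, THL, MAFP 5 μM. TAMRA-FP 125 nM final added for 5 min at 25 °C. Reaction stopped with Laemmli buffer, 3 min at 25 °C then 10 min at 90 °C. Separation by 10% SDS-PAGE, fluorescence scanning, three independent experiments.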

A further data set addresses T2, Monoglyceride lipase (Homo sapiens, UniProt Q99685).
T2 sequence (Q99685 whole entry): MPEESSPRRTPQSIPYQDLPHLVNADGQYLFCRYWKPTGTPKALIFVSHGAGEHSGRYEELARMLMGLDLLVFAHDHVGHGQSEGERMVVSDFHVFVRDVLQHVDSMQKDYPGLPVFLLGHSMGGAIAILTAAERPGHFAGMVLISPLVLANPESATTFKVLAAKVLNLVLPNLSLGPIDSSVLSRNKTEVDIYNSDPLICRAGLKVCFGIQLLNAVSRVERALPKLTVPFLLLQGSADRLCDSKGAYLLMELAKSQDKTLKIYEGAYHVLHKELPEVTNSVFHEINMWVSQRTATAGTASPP
Description: Inhibition of human recombinant MAGL using 4-nitrophenylacetate as substrate incubated for 30 mins by microplate reader analysis.

Data set [2] in a line: Thermodynamic aqueous solubility of the compound by LC-MS/MS analysis. It is filed as physicochemical. Conditions: read-out: Therm_solubility. The procedure, abridged:
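Solid compound (1 mg) shaken overnight in 1 mL distilled water at room temperature. Suspension passed through a 0.45 μm nylon filter. Dissolved compound quantified in triplicate by UV/LC-MS or LC-MS/MS against a calibration curve of compound in methanol.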

The nature of data set [3]: Metabolic stability in human liver microsome in presence of NADPH-regenerating system by UV/LC-MS analysis. It is filed as ADME. Conditions: microsomes. In outline: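 Compound incubated 1 h at 37 °C with human liver microsomes (0.2 mg/mL) and an NADPH-regenerating system (NADPH 0.2 mM, NADP+ 1 mM, glucose-6-phosphate 4 mM, G6PDH 4 unit/mL, MgCl2 48 mM) in 25 mM phosphate buffer pH 7.4. Quenched with acetonitrile, then centrifuged. Parent and metabolites measured by UV/LC-MS. Percent unmetabolized obtained against reference solutions; three independent experiments.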
For orientation: Microsomes from liver hold many membrane-bound enzymes, among them those of drug oxidation.

Data set [4] can be described thus: Apparent permeability of the compound by PAMPA method. Format: ADME. The procedure, abridged: (§1)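 Donor solution made from 1 mM DMSO stock diluted in 25 mM phosphate buffer pH 7.4 to 500 μM final. Filter coated with 1% (w/v) phosphatidylcholine in dodecane. Acceptor was 1:1 v/v DMSO/phosphate buffer. Sandwich incubated 5 h at room temperature. Compound in donor and acceptor wells quantified by UV/LC-MS.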

A short description of data set [5]: Stability in human plasma measured after 24 hrs by UV/LC-MS analysis. It is filed as ADME, cell-free. Conditions: read-out: Stability. In outline: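 Compound (2 mM) incubated at 37 °C in pooled human plasma (55.7 mg protein/mL) with HEPES 25 mM, NaCl 140 mM, pH 7.4. Samples taken at 0–24 h and precipitated with cold acetonitrile. After centrifugation, supernatant analysed by UV/LC-MS. Three independent experiments.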

The nature of data set [6]: Permeability of the compound assessed as membrane retention rate by PAMPA method. Format: ADME. In outline: as §1
Data set [7] has as its target T3, Monoglyceride lipase (Mus musculus) (UniProt O35678).
T3 sequence (whole entry): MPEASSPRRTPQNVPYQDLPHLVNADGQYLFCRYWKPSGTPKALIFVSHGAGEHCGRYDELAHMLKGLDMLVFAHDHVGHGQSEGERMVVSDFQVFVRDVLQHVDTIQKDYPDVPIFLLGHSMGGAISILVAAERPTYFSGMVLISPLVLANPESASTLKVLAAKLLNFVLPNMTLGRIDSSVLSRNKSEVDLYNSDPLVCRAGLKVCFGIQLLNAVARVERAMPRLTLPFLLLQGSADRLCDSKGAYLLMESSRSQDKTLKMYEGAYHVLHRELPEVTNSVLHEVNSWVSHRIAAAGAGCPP
Description: Displacement of TAMRA-FP from mouse brain MAGL at 1 uM incubated with compound for 5 mins followed by ABPP assay. Format: tissue-based.

Experimental findings from ChEMBL document CHEMBL5532647, “Design, synthesis, ADME and biological evaluation of benzylpiperidine and benzylpiperazine derivatives as novel reversible monoacylglycerol lipase (MAGL) inhibitors” (Eur J Med Chem, 2024) are described below.

pIC50: −log10 of the molar value. ≈ marks a conversion by molar mass, not a printed value. Calls of active or inactive are those of the source. The rule behind the calls is not given here.

For the compound `CN(Cc1cccc(-c2ccncc2)c1)C(=O)Oc1ccc(-c2ccc(C(N)=O)cc2)cc1`, the result in data set [1] was Active.
In the case of `O=C(c1cc(O)ccc1Sc1ccccc1)N1CCC(Cc2cccc(Sc3cc(C(F)(F)F)ccn3)c2)CC1`, the negative logarithm of the IC50 (pIC50) at Monoglyceride lipase was 7.49.
With `O=C(c1cccc(O)c1)N1CCC(Cc2cccc(Sc3cccc(C(F)(F)F)n3)c2)CC1`, the pIC50 on Monoglyceride lipase is 7.88.
On to `O=C(Nc1cc(O)cc(C(=O)N2CCC(Cc3cccc(Sc4cc(C(F)(F)F)ccn4)c3)CC2)c1)c1ccccc1`, for which the pIC50 on Monoglyceride lipase is 6.83.
The same measure, in the same setting: then `O=C(c1cccc(O)c1)N1CCC(Cc2cc(Sc3cc(C(F)(F)F)ccn3)ccc2F)CC1`, with 7.65; and `O=C(c1ccc(Sc2ccccc2)c(O)c1)N1CCC(Cc2cccc(Sc3cc(C(F)(F)F)ccn3)c2)CC1`, with 6.62; and `O=C(c1cccc(O)c1)N1CCC(Cc2ccc(O)c(Sc3cc(C(F)(F)F)ccn3)c2)CC1`, with 7.21.
On to `COc1ccc(CC2CCN(C(=O)c3cccc(O)c3)CC2)cc1Sc1cc(C(F)(F)F)ccn1`, for which the pIC50 on Monoglyceride lipase was 7.84.
Take `O=C(c1cccc(O)c1)N1CCC(Cc2cccc(Sc3ncccc3C(F)(F)F)c2)CC1`: on Monoglyceride lipase, the pIC50 was 8.15.
For `O=C(c1ccc(Sc2cccc(C(F)(F)F)c2)cc1)C1CCN(C(=O)c2cc(O)ccc2F)CC1`, the solubility thermodynamic in data set [2] was found to be 0.129 ng/mL (≈ 0.256 nM). Also, in data set [3], the Stability worked out at 90.71%. The Papp in data set [4] amounted to 1.83 ×10⁻⁶ cm/s. For the same compound, in data set [5], the remaining at 24 h was more than 99%. Besides, the R% in data set [6] turned out to be 47%.
Turning to `O=C(c1cc(O)cc(Sc2ccccc2)c1)N1CCC(Cc2cccc(Sc3cc(C(F)(F)F)ccn3)c2)CC1`, the negative logarithm of the IC50 (pIC50) on Monoglyceride lipase is 7.35.
With `O=C(Nc1ccc(C(=O)N2CCC(Cc3cccc(Sc4cc(C(F)(F)F)ccn4)c3)CC2)cc1O)c1ccccc1`, the pIC50 at Monoglyceride lipase was less than 6.00.
`O=C(Oc1ccc([N+](=O)[O-])cc1)N1CCC(C(O)(c2ccc3c(c2)OCO3)c2ccc3c(c2)OCO3)CC1`: the outcome in data set [7] was Active.
Take `O=C(c1cccc(O)c1)N1CCC(Cc2cc(Sc3cc(C(F)(F)F)ccn3)ccc2O)CC1`: at Monoglyceride lipase, the pIC50 was 7.68.
As to `COc1ccc(Sc2cc(C(F)(F)F)ccn2)cc1CC1CCN(C(=O)c2cccc(O)c2)CC1`, the negative logarithm of the IC50 (pIC50) at Monoglyceride lipase was 7.31.
Turning to `O=C(c1cccc(O)c1)N1CCC(Cc2cccc(Sc3ccc(C(F)(F)F)cn3)c2)CC1`, the pIC50 at Monoglyceride lipase is 7.39.
With `O=C(Nc1ccc(O)cc1C(=O)N1CCC(Cc2cccc(Sc3cc(C(F)(F)F)ccn3)c2)CC1)c1ccccc1`, at Monoglyceride lipase, the pIC50 is 6.95.

In general, pIC50 refers to the negative decadic logarithm of the IC50, by convention in mol/L. By Papp is commonly meant the rate of passage across a membrane or cell layer, normalised by area and donor concentration.
